Test results as given in ChEMBL document CHEMBL1944635, “Synthesis and evaluation of debromohymenialdisine-derived Chk2 inhibitors” (Bioorg Med Chem, 2012).

Experiments:
[1] = target: T1, Serine/threonine-protein kinase Chk1 (Homo sapiens, UniProt O14757); experiment: Inhibition of human CHK1 using STK1 as substrate after 10 mins by HTRF assay
T1 sequence (O14757 whole entry): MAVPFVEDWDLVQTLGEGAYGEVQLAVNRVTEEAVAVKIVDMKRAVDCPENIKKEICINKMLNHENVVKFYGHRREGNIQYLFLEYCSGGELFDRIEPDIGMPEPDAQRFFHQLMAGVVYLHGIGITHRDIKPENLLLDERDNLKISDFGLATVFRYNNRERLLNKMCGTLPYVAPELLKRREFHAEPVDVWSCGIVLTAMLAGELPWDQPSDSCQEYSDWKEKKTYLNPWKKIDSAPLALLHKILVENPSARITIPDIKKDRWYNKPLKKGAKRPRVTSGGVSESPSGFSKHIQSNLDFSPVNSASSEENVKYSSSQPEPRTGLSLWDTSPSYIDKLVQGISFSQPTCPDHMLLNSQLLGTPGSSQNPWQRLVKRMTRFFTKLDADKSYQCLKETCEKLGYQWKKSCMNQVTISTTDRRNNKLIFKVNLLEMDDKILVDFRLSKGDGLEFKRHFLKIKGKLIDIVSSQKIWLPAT
In short: (§1)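 Human Chk1 or Chk2 was incubated with test agent over a concentration range (final DMSO 0.2%) and STK1 substrate (50 nM for Chk1, 1 µM for Chk2) in 50 mM HEPES pH 7.0 with 5 mM MgCl2 and 1 mM DTT. The reaction was started with 100 µM ATP and ran 10 min at 30 °C. It was stopped with EDTA containing Sa-XL665 and Eu(K) antibody, then held 1 h at room temperature. TR-FRET 665/620 ratio was read, minus the negative control. IC50s are means of at least three independent experiments, each in duplicate.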

[2] = species: Homo sapiens; experiment: Selectivity ratio of IC50 for human CHK1 to IC50 for human CHK2
[3] = target: Serine/threonine-protein kinase Chk2 (Homo sapiens, UniProt O96017); experiment: Inhibition of human Chk2 using STK1 as substrate after 10 mins by HTRF assay; in short: as §1
Serine/threonine-protein kinase Chk2, sequence (O96017 whole entry): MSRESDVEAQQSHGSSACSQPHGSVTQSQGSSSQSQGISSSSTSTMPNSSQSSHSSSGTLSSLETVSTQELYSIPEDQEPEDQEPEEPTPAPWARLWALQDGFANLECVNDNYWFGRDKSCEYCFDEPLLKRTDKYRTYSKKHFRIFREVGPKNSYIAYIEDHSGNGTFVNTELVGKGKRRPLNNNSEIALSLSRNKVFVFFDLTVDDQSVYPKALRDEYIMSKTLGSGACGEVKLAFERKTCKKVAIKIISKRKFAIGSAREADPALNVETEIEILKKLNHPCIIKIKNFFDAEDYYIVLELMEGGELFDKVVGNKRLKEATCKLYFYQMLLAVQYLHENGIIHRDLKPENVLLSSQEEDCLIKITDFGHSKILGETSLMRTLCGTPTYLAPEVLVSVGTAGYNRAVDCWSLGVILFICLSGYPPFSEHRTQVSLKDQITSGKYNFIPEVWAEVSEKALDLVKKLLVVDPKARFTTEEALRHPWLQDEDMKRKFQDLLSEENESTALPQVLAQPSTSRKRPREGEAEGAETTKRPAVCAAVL

SMILES	IC50 [1] [nM]	Ratio IC50 [2]	IC50 [3] [nM]
CCCNC1=NC(=O)/C(=C2\CCNC(=O)c3[nH]c(-c4ccccc4)cc32)N1	> 10000	> 64	156
COc1ccc(CNC2=NC(=O)/C(=C3\CCNC(=O)c4[nH]c(-c5ccccc5)cc43)N2)cc1	> 10000	> 17	588
CCOC(=O)CCNC1=NC(=O)/C(=C2\CCNC(=O)c3[nH]c(-c4ccccc4)cc32)N1	> 10000	> 36	277
NC1=N/C(=C2/CCNC(=O)c3[nH]ccc32)C(=O)N1	–	4	–
CNC1=NC(=O)/C(=C2\CCNC(=O)c3[nH]c(-c4ccccc4)cc32)N1	6560	38	171

Now from value to compound:

IC50 [1] [nM]	Ratio IC50 [2]	IC50 [3] [nM]	SMILES
1550	111	14	COc1ccc(-c2cc3c([nH]2)C(=O)NCC/C3=C2/NC(N)=NC2=O)cc1OC
234	29	–	Nc1nc(C2=C3C(=Nc4ccccc43)C(=O)NCC2)c(O)[nH]1
1310	66	20	NC1=NC(=O)/C(=C2\CCNC(=O)c3[nH]c(-c4ccccc4)cc32)N1
867	62	14	COc1ccc(-c2cc3c([nH]2)C(=O)NCC/C3=C2/NC(N)=NC2=O)cc1
905	32	28	O=C1N=C(NCc2ccccc2)N/C1=C1/CCNC(=O)c2[nH]c(-c3ccccc3)cc21
> 10000	> 7	1530	O=C1N=C(NC2CCCCC2)N/C1=C1/CCNC(=O)c2[nH]c(-c3ccccc3)cc21
